Consider four compounds from paper PMC8204304 (ACS Infectious Diseases, 2021).

Experiment [1] relates to Dd2. As to conditions: read-out: Dd2 IC50; cited from earlier work.
The subject of experiment [2] is NF54. Description: 72 h [3H]hypoxanthine incorporation assay, NF54. The experiment is classed as cell-based. The settings on record: Plasmodium falciparum. The method, boiled down:
(§1)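 Asexual Pf strains were tested in a modified [3H]-hypoxanthine incorporation assay. Drug-resistant laboratory strains were compared with the drug-sensitive NF54 strain. IC50s came from linear interpolation.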

Experiment [3] relates to Dd2. The experiment can be described thus: 72 h [3H]hypoxanthine incorporation assay, Dd2. It counts as cell-based. As to conditions: Plasmodium falciparum.
The subject of experiment [4] is K1. Description: 72 h [3H]hypoxanthine incorporation assay, K1. The settings on record: Plasmodium falciparum. The experiment is classed as cell-based. Summed up: as §1
Experiment [5] deals with 7G8. The experiment can be described thus: 72 h [3H]hypoxanthine incorporation assay, 7G8. The experiment is classed as cell-based. As to conditions: Plasmodium falciparum. The method, boiled down:
as §1

Experiment [6] concerns TM90C2b. Description: 72 h [3H]hypoxanthine incorporation assay, TM90C2b. The experiment is classed as cell-based. As to conditions: Plasmodium falciparum. Summed up:
as §1

In experiment [7] the test system is Cam3.I. Description: 72 h [3H]hypoxanthine incorporation assay, Cam3.I. The settings on record: Plasmodium falciparum. It counts as cell-based. The method, boiled down: as §1
For experiment [8], the system named is Pf parasites. Description: Minimum inoculum resistance. It counts as cell-based, Plasmodium falciparum. The method, boiled down: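 Pf cultures were selected at constant pressure of 3 × IC50 in two groups. The lower-inoculum group used 24 wells. The higher group started at 2 × 10^7 parasites in triplicate, covering 2 × 10^7 to 6 × 10^7. Wells were monitored for day of recrudescence. MIR = total inoculum divided by the number of recrudescent wells. A DHODH inhibitor served as positive control. Resistant clones were whole-genome sequenced.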

Like-named read-outs stand apart in the source and are kept apart here.

The term IC50 denotes the concentration that inhibits the measured activity by half. Consider `O=C(NC1Cc2ccccc2C1)c1nccnc1NC(=O)N1CCCCC1` [N-(2,3-dihydro-1H-inden-2-yl)-3-(piperidine-1-carboxamido)pyrazine-2-carboxamide], for which the IC50 in experiment [1] was 63 nM.
As to `C[C@H]1[C@H](OC(=O)CCC(=O)O)O[C@@H]2O[C@@]3(C)CC[C@H]4[C@H](C)CC[C@@H]1[C@@]24OO3` [artesunate], the IC50 is 4 nM in experiment [2]; 6 nM in experiment [3]; 2 nM in experiment [4]; 2 nM in experiment [5]; 5 nM in experiment [6]; 11 nM in experiment [7].
Take `CCN(CC)CCCC(C)Nc1ccnc2cc(Cl)ccc12` (stereo not shown) [chloroquine]: the IC50 is 8 nM in experiment [2]; 157 nM in experiment [3]; 202 nM in experiment [4]; 79 nM in experiment [5]; 135 nM in experiment [6]; 180 nM in experiment [7].
For the compound `Cc1cc(Nc2ccc(S(F)(F)(F)(F)F)cc2)n2nc(C(C)(F)F)nc2n1` [DSM265], the “minimum inoculum resistance (MIR)” value in experiment [8] (selection pressure 3 × IC50, parasites) was 2 × 10^7. Also, the day of recrudescence entry in experiment [8] (starting inoculum 2 × 10^5 parasites, 24 replicates) was “never recrudesced”; in experiment [8] (starting inoculum 2 × 10^7 parasites, triplicate), 25 days.
